Measurements from ChEMBL document CHEMBL1127444, “Aza-tricyclic substance P antagonists” (J Med Chem, 1994).

Species on record: Cavia porcellus
Assay: Inhibition of capsaicin-induced plasma extravasation in guinea pig ureter
Type: functional
Outline: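 Male Hartley guinea pigs (300–400 g), fasted overnight, anaesthetised with pentobarbital 25 mg/kg. Compound given po 1 h before capsaicin, at four doses. Evans Blue 30 mg/kg iv, then 5 min later 30 μM capsaicin in 0.1% BSA Krebs bicarbonate, 10 mL per animal. Killed 10 min later. Ureter extracted in formamide at 60 °C for 24 h and OD read at 600 nm. ED50 with 95% confidence limits.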

Compound | ED50 [mg/kg]
COc1ccccc1CN[C@H]1C2C3CCCC2CN(C3)[C@H]1C(c1ccccc1)c1ccccc1 | 4.43
COc1ccccc1CNC1C2CC3CCC(C2)N3[C@H]1C(c1ccccc1)c1ccccc1 (stereo not given in full) | 4.13
COc1ccccc1CNC1C2C3CCC2CN(C3)[C@H]1C(c1ccccc1)c1ccccc1 (stereo not given in full) | 2.61
COc1ccccc1CN[C@H]1C2CCN(CC2)[C@H]1C(c1ccccc1)c1ccccc1 [CP-96345] | 2.83

Molecular target: Substance-P receptor (Homo sapiens, UniProt P25103)
Sequence (P25103 whole entry): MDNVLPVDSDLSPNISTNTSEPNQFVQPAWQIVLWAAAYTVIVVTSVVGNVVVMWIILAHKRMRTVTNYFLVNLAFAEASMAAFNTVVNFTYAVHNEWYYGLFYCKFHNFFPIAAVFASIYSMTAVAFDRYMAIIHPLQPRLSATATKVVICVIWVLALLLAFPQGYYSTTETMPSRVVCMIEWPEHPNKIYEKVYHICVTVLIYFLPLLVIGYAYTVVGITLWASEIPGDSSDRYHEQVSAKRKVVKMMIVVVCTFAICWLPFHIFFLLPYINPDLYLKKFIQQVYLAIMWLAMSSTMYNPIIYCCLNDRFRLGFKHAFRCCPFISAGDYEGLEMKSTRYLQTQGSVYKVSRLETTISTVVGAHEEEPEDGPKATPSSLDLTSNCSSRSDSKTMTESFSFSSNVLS
Assay: Tested in vitro for the binding affinity towards NK1 receptor in human IM-9 cells using [125I]-labeled bolton-hunter substance P as ligand
Type: cell-based
Outline: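 IC50 from six-point concentration–response curves, each concentration in duplicate. Mean ± SEM of three separate experiments.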

Compound | IC50 [µM]
Clc1ccccc1CN[C@H]1C2C3CCCC2CN(C3)[C@H]1C(c1ccccc1)c1ccccc1 | 0.039
c1ccc(CNC2C3CC4CCC(C3)N4[C@H]2C(c2ccccc2)c2ccccc2)cc1 (stereo not given in full) | 0.068
c1ccc(CN[C@H]2C3C4CCCC3CN(C4)[C@H]2C(c2ccccc2)c2ccccc2)cc1 | 0.23
COc1ccccc1CNC1C2CC3CCOC(C2)N3[C@H]1C(c1ccccc1)c1ccccc1 (stereo not given in full) | 0.0072
Clc1ccccc1CNC1C2CC3CCC(C2)N3[C@H]1C(c1ccccc1)c1ccccc1 (stereo not given in full) | 0.0071
FC(F)(F)c1ccccc1CNC1C2CC3CCCC(C2)N3[C@H]1C(c1ccccc1)c1ccccc1 (stereo not given in full) | 4.4
COc1ccccc1CNC1C2CC3CCC(C2)N3[C@H]1C(c1ccccc1)c1ccccc1 (stereo not given in full) | 0.00092
c1ccc(CNC2C3CC4CCCC(C3)N4[C@H]2C(c2ccccc2)c2ccccc2)cc1 (stereo not given in full) | 0.17
Clc1ccccc1CNC1C2CC3CCCC(C2)N3[C@H]1C(c1ccccc1)c1ccccc1 (stereo not given in full) | 0.058
COc1ccccc1CNC1C2C3CCC2CN(C3)[C@H]1C(c1ccccc1)c1ccccc1 (stereo not given in full) | 0.0024
COc1ccccc1CNC1C2CC3CCCC2CN3[C@H]1C(c1ccccc1)c1ccccc1 (stereo not given in full) | 0.0019
